The source of these data is ChEMBL document CHEMBL4177753, “Structural Modification of Natural Product Ganomycin I Leading to Discovery of a α-Glucosidase and HMG-CoA Reductase Dual Inhibitor Improving Obesity and Metabolic Dysfunction in Vivo” (J Med Chem, 2018).

One may read the IC50 as the concentration that gives 50% inhibition. Usually Cmax stands for the highest concentration seen after dosing.

A short description of data set [1]: Inhibition of rat small intestinal mucosal alpha-glucosidase using p-nitrophenyl-alpha-D-glucopyranoside as substrate after 40 mins by colorimetric method. The method, boiled down: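 Rat small intestinal mucosal α-glucosidase; several compound concentrations, each run three times in parallel; phosphate-buffer control replaces compound, blank replaces enzyme. Absorbance at 405 nm; % inhibition = blank-corrected OD of test versus control; IC50 derived from the concentration gradient.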

Data set [2] relates to Mus musculus. Briefly: Toxicity in C57BL/6J mouse assessed as effect on body weight at 30 mg/kg administered daily via oral gavage for 3 months. The note with it: in vivo. In kind it is organism-based. The method, boiled down: (§1)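 Long-term safety study in C57BL/6J mice, 20 male and 20 female, sorted by gender, blood glucose and body weight into four groups (n = 10 each). Treated groups of each sex got 30.0 mg/kg daily by oral gavage in soybean vehicle. Vehicle groups got an equal volume of soybean. Dosing ran three months, with behavior, survival, body weight, blood glucose, liver function and organ coefficients recorded.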

In data set [3] the test system is Mus musculus. Nature of the data set: Toxicity in C57BL/6J mouse assessed as effect on plasma ALT levels at 30 mg/kg administered daily via oral gavage for 3 months. In kind it is organism-based. The settings on record: in vivo. The gist of the method: as §1
For data set [4], the system named is Mus musculus. Briefly: Toxicity in C57BL/6J mouse assessed as effect on survival at 30 mg/kg administered daily via oral gavage for 3 months. Format: organism-based. The settings on record: in vivo. The method, boiled down: as §1
The nature of data set [5]: Cmax in Sprague-Dawley rat at 2 mg/kg, po. The settings on record: in vivo. In kind it is ADME, organism-based. Also noted: dose 2 mg/kg, route oral. The gist of the method: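 Male Sprague-Dawley rats (n = 6, 0.21–0.23 kg), single oral dose 2.0 mg/kg. Orbital blood sampled 0–16 h into heparinized tubes. Plasma was protein-precipitated with methanol, with internal standard added. Quantified by UPLC-ESI(+)-QTOF-MS in SIM mode on a C18 column with a methanol/0.3% formic acid water gradient. Linear range 0.54–107 ng/ml.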

For data set [6], the system named is Mus musculus. Briefly: Antiobesity activity in ob/ob mouse assessed as change in lean mass at 3 mg/kg administered daily via oral gavage for 31 days. Format: functional, organism-based. The method, boiled down: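 Male ob/ob mice, n = 10 per group, grouped by blood glucose and body weight. Daily gavage at 0.3, 1.0 or 3.0 mg/kg in soybean vehicle, with soybean vehicle controls and C57BL/6J controls. Body weight, cumulative food intake, LEE index, fat mass and lean mass recorded. Mean ± SEM, one-way ANOVA with Tukey test.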

In data set [7] the test system is Mus musculus. Briefly: Hypoglycemic activity in ob/ob mouse assessed as decrease in HbA1c levels administered daily via oral gavage for 31 days. In kind it is functional, organism-based. The method, boiled down: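 Male ob/ob mice, n = 10 per group, daily gavage at 0.3, 1.0 or 3.0 mg/kg in soybean vehicle. Fasting and free-diet blood glucose and HbA1c measured.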

In data set [8] the test system is Mus musculus. Briefly: Hypoglycemic activity in ob/ob mouse assessed as decrease in blood glucose AUC at 0.3 to 3 mg/kg administered daily via oral gavage for 25 days by OGTT. In kind it is functional, organism-based. The method, boiled down:
(§2)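 Male ob/ob or high-fat-diet C57BL/6J mice dosed daily by gavage at 0.3–3.0 mg/kg. OGTT: glucose 2 g/kg orally after overnight fast. ITT: insulin 0.6 U/kg i.p. after 4 h fast. Glucometer readings at 0, 40, 80 and 120 min; AUC computed from the curves.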

Data set [9] concerns Mus musculus. Briefly: Hypoglycemic activity in C57BL/6J DIO mouse assessed as decrease in blood glucose AUC at 0.3 to 3 mg/kg administered daily via oral gavage for 25 days by OGTT. Format: functional, organism-based. The method, boiled down: as §2
Data set [10] relates to Mus musculus. Briefly: Hypolipidemic activity in ob/ob mouse assessed as decrease in serum total cholesterol levels administered daily via oral gavage for 31 days. Format: functional, organism-based.
Data set [11] has as its system Mus musculus. Nature of the data set: Hypolipidemic activity in C57BL/6J DIO mouse assessed as decrease in plasma free fatty acid levels at 0.3 to 3 mg/kg administered daily via oral gavage for 5 weeks. Format: functional, organism-based. The gist of the method:
(§3)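 High-fat-diet male C57BL/6J mice, n = 8 per group, daily gavage at 0.3–3.0 mg/kg in soybean vehicle for 5 weeks. Serum total cholesterol, triglycerides and free fatty acids measured.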

Data set [12] has as its system Mus musculus. Nature of the data set: Hypolipidemic activity in C57BL/6J DIO mouse assessed as decrease in serum total cholesterol levels at 0.3 to 3 mg/kg administered daily via oral gavage for 5 weeks. Format: functional, organism-based. The method, boiled down:
as §3

In data set [13] the test system is Mus musculus. Briefly: Hypolipidemic activity in ob/ob mouse assessed as decrease in liver total cholesterol levels at 0.3 to 3 mg/kg administered daily via oral gavage for 31 days. In kind it is functional, organism-based.
Data set [14] has as its system Mus musculus. Nature of the data set: In vivo inhibition of alpha-glucosidase activity in ob/ob mouse assessed as accumulation of carbohydrate in lower part of small intestine at 3 mg/kg administered daily via oral gavage for 31 days. Format: functional, organism-based.
The subject of data set [15] is Oscillibacter. Nature of the data set: Decrease in Oscillibacter levels in cecum of ob/ob mouse at 3 mg/kg administered daily via oral gavage for 31 days by 16S rRNA gene high-throughput sequencing method. Format: functional, organism-based. The gist of the method: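 Male ob/ob mice dosed daily by gavage at 1.0 or 3.0 mg/kg, compared with vehicle group. DNA extracted from about 150 mg caecum contents. 16S rRNA V3–V4 region amplified and sequenced on Illumina HiSeq PE250. Community compared by NMDS/MRPP; discriminant taxa identified by LEfSe.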

The test system of data set [16] is Mus musculus. Briefly: Reduction of plasma LPS levels in ob/ob mouse at 1 mg/kg administered daily via oral gavage for 31 days by ELISA relative to vehicle-treated control. In kind it is functional. Also noted: scale not given: the % may be the effect or the level left. The gist of the method: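 Male ob/ob mice treated daily by gavage (soybean vehicle); plasma LPS and TNF-α quantified by ELISA kits. For antibiotic groups, ob/ob mice first received an oral antibiotic cocktail (ampicillin 1 g/L, vancomycin, neomycin, gentamycin, erythromycin) for three weeks, then 3.0 mg/kg/day; n = 8 per group.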
(In general: In an ELISA, binding on a coated surface is turned into a signal by an enzyme label.)

The test system of data set [17] is Mus musculus. Nature of the data set: Downregulation of Tnfa mRNA expression in ob/ob mouse ileum at 3 mg/kg administered daily via oral gavage for 31 days by RNA-seq analysis. In kind it is functional, organism-based.
Data set [18] deals with Mus musculus. Nature of the data set: Upregulation of occludin mRNA expression in ob/ob mouse ileum at 3 mg/kg administered daily via oral gavage for 31 days by RNA-seq analysis. In kind it is functional, organism-based.
The subject of data set [19] is Mus musculus. Briefly: Upregulation of Pparg mRNA expression in ob/ob mouse ileum at 3 mg/kg administered daily via oral gavage for 31 days by RNA-seq analysis. Format: functional, organism-based.
Data set [20] has as its system Mus musculus. Nature of the data set: Antiobesity activity in antibiotic-treated ob/ob mouse assessed as reduction in cumulative food intake at 3 mg/kg administered daily via oral gavage for 18 days. In kind it is functional, organism-based. The gist of the method:
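Male ob/ob mice given drinking water with ampicillin (1 g/L), vancomycin and other antibiotics for three weeks. Groups of n = 8 were dosed at 3.0 mg/kg/day by mouth in soybean vehicle, alongside non-antibiotic ob/ob groups. Weight gain and food intake recorded.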

In data set [21] the test system is Mus musculus. Nature of the data set: Hypoglycemic activity in antibiotic-treated ob/ob mouse assessed as decrease in HbA1c levels at 3 mg/kg administered daily via oral gavage for 3 weeks. In kind it is functional, organism-based. The method, boiled down: (§4)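 Male ob/ob mice pretreated three weeks with ampicillin (1 g/L), vancomycin, neomycin, gentamycin and erythromycin. Groups of n = 8 given 3.0 mg/kg/day orally in soybean vehicle versus vehicle. Plasma and hepatic lipids, fasting glucose, OGTT (glucose 2 g/kg after overnight fast) and HbA1c measured.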

The test system of data set [22] is Mus musculus. Nature of the data set: Hypoglycemic activity in antibiotic-treated ob/ob mouse assessed as decrease in blood glucose AUC at 3 mg/kg administered daily via oral gavage for 3 weeks by OGTT. Format: functional, organism-based. The gist of the method:
as §4

For data set [23], the system named is Mus musculus. Briefly: Hypolipidemic activity in antibiotic-treated ob/ob mouse assessed as decrease in plasma LDL-C levels at 3 mg/kg administered daily via oral gavage for 3 weeks. Format: functional, organism-based. The method, boiled down:
as §4

Data set [24] has as its system Mus musculus. Briefly: Antiobesity activity in ob/ob mouse assessed as cumulative food intake at 3 mg/kg administered daily via oral gavage for 25 days relative to vehicle-treated control.

Activity calls are given as the source filed them. The rule behind the calls is not given here.

`CC(C)=CCC/C(C)=C/CCC1=C[C@H](c2ccc(C(C)(C)C)cc2)OC1=O`: in data set [1], the IC50 is 60 nM. For the same molecule, the Activity result in data set [2] was “Non-Toxic”; in data set [3], “Non-Toxic”; in [4], “Non-Toxic”; in [7] it was “Dose-dependent effect”; in data set [10], “Dose-dependent effect”; in data set [16], 29.8%. In addition, the Activity in data set [24] is recorded as 78%. The same molecule displayed a Cmax in data set [5] of 49.3 ng/mL. The outcome in data set [6], in data set [20], in data set [21], in [22] and in [23] was inactive. In addition, the outcome in data set [8], in data set [9], in [11], in data set [12], in data set [13] and in data set [15] was Active. Besides, the outcome in [17], in data set [18] and in data set [19] was Active. In [14], the inhibition entry is “Active”.
